# Results as given in PMC6072216 (MedChemComm, 2017).
# Experiments:
# VERO cells = assay: Cytotoxicity against GFP-expressing VERO cells; format: cell-based, African Green Monkey; details: 50 μg mL^–1 (158 μM for 2c, 139 μM for 3), 4 days
# [1] = test system: leukaemia, colon, renal and melanoma cancer cell lines; assay: NCI anti-cancer screen, summary over cell line groups; format: cell-based; details: read-out: IC50 values
# [2] = test system: MDA-MB-231 breast cancer cells; assay: MTS cell proliferation/viability assay, MDA-MB-231; format: cell-based, Human; details: for antiproliferative activity (in words): MDA-MB-231, 50 μM, 48 hours, MTS
# How it was run: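 MDA-MB-231 cells cultured in DMEM with 10% FBS and 1% penicillin/streptomycin at 37 °C, 5% CO2; seeded at 7 × 10^3 per well. Serum removed after 24 h, then test compound at 1–50 μM in DMSO (max 0.1%) for 48 h, with a solvent-only control. MTS reagent 4 h at 37 °C, OD 550 nm. Blank-subtracted values normalised to DMSO (100%); triplicates; IC50 by nonlinear regression.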
# [3] = test system: MCF-7 breast cancer cells; assay: MTS cell proliferation assay, MCF-7; format: cell-based, human; details: MCF-7, highest concentration tested 50 μM, 48 h
# How it was run: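 MCF-7 cells seeded at 7 × 10^3 per well; serum withdrawn after 24 h, then exposed 48 h to test compound at 10–50 μM in DMSO (max 0.1%), with a solvent-only control. MTS reagent added; absorbance read at 550 nm after 4 h at 37 °C. Blank-subtracted values normalised to DMSO control (100%); triplicates.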
# MDA-MB-231 cells = assay: Annexin V-FITC/PI apoptosis assay by flow cytometry; format: cell-based, Human; details: 48 hours
# How it was run: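 MDA-MB-231 cells seeded at 1 × 10^5 per well in 6-well plates; 24 h after serum removal, exposed to test compound (20–40 μM) for 48 h against a 0.1% DMSO control. Trypsinised, washed in cold PBS, stained with Annexin V-FITC and PI (50 μg mL–1) in binding buffer for 20 min in the dark at 0 °C. Flow cytometry gated viable, early-apoptotic, late-apoptotic and necrotic fractions. 3 independent experiments; one-way ANOVA with Fisher's PLSD.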
compound,measurement,setting,value
COC(=O)/C=C1\C(=O)C=C2C3CC4CC(CCC4(C)N21)C3(C)NC(C)=O (stereo not shown) [Compound 3],reduction of VERO cell viability,VERO cells,77 % of control
same,IC50,[1],< 10 µM
"COC(=O)C[C@H]1C(=O)C=C2C3CC4CC(CC[C@@]4(C)N21)[C@]3(C)NC(C)=O (stereo partly drawn) [Compound 10, Methyl(E)-[exo-11-acetylamino-9α,endo-11-dimethyl-2-oxo-1,2,4,5,5α,6,7,8,9,9α-decahydro-4,7-methanopyrrolo[1,2-a]-quinolin-1-ylidane]ethanoate]",antiproliferative activity (in words),[2],lack of activity
"CC(=O)N[C@@]1(C)C2CC[C@@]3(C)N=C(CCl)C1CC3C2 (stereo partly drawn) [Compound 8, Exo-11-acetamido-4,endo-11-dimethyl-2-chloromethyl-3-azatricyclo[5.3.1.0^4,9]undec-2-ene]",antiproliferative activity (in words),[2],lack of activity
"CC(=O)N[C@@]1(C)C2CC[C@@]3(C)N[C@@H](CCl)C1CC3C2 (stereo partly drawn) [Compound 9, Exo-11-acetamido-4,endo-11-dimethyl-2-chloromethyl-3-azatricyclo[5.3.1.0^4,9]undecane]",antiproliferative activity (in words),[2],lack of activity
"C[C@]1(NC(=O)CCl)C2CC[C@@]3(C)N=C(CCl)C1CC3C2 (stereo partly drawn) [Compound 2c, Exo-11-chloroacetamido-4,endo-11-dimethyl-2-chloromethyl-3-azatricyclo[5.3.1.0^4,9]undec-2-ene]",MDA-MB-231 cell viability,[2]; at 20 μM,90 % of control
same,antiproliferative activity (in words),[3],no antiproliferative activities
same,increase of population of cells in early apoptosis,MDA-MB-231 cells; 20 μM,21%
same,increase of population of cells in early apoptosis,MDA-MB-231 cells; 40 μM,31%
same,reduction of VERO cell viability,VERO cells,84 % of control
